Results pooled from the literature.
Lines come from different studies, so protocols differ.
Target: Serine/threonine-protein kinase Chk1 (CHEK1, Homo sapiens, UniProt O14757)
Residues used in one study (O14757 1-476): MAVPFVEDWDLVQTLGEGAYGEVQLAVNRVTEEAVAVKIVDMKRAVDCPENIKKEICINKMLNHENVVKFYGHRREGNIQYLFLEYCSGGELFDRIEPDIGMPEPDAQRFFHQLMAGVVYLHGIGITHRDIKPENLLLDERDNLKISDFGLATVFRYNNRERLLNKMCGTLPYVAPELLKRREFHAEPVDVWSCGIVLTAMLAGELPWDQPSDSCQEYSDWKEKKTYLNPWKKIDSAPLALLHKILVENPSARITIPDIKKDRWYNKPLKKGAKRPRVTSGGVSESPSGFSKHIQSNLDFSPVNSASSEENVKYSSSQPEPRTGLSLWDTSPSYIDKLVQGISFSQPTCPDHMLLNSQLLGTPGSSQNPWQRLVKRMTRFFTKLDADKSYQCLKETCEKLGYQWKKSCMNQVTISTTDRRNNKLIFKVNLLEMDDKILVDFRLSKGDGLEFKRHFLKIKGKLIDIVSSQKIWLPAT

| SMILES | effect on | mode | technique | cell line | concentration | quantity | value |
| --- | --- | --- | --- | --- | --- | --- | --- |
| Cc1ccc(NC(=O)c2ccc(CN3CCN(C)CC3)cc2)cc1Nc1nc(-c2cccnc2)cs1 | cell-free assay | – | – | – | 0.5 µM | remaining signal | 110% |
| Nc1nc(Nc2ccccc2)sc1C(=O)c1c(F)cccc1F | enzyme activity | inhibitor | – | – | 10 µM | remaining activity | 86% |
| Nc1c(C(=O)NCc2ccc(C(=O)NCCCC3CCCCC3)cc2)cnn1-c1ccccc1 | cell-free assay | – | competition with immobilised ligand | – | 0.1 µM | remaining binding | 100% |
| CC(C)(C)c1nc(-c2cccc(NS(=O)(=O)c3c(F)cccc3F)c2F)c(-c2ccnc(N)n2)s1 | enzyme activity | inhibitor | radiometric | – | 1 µM | remaining activity | 100% |
| Cc1ccc(C(=O)NCc2ccsc2)cc1C#Cc1cn(C(C)C)c2ncnc(N)c12 | enzyme activity | inhibitor | – | – | 1 µM | activity vs control | 87% |
| CCN1CCN(Cc2ccc(NC(=O)c3ccc(C)c(/C=C/c4cnc5[nH]ccc5c4OC)c3)cc2C(F)(F)F)CC1 | target engagement in cells | inhibitor | chemoproteomics | A-375 | 5 µM | inhibition | -51.1% |
| Nc1ncnc2occ(-c3ccc(NC(=O)Nc4cc(C(F)(F)F)ccc4F)cc3)c12 | cell-free assay | inhibitor | – | – | 20 µM | remaining signal | 100% |
| C[C@@H]1CCN(C(=O)CC#N)C[C@@H]1N(C)c1ncnc2[nH]ccc12 | cell-free assay | inhibitor | – | – | 0.5 µM | remaining signal | 94.1% |
| O=C(Nc1cnn(-c2csc(C(=O)NC3COC3)c2)c1)Nc1c(F)cccc1Cl | enzyme activity | inhibitor | – | – | 5 µM | remaining activity | 141% |
| CCS(=O)(=O)c1cc2cc(C[C@](O)(CC(C)(C)c3ccc(F)cc3C(N)=O)C(F)(F)F)[nH]c2cn1 | cell-free assay | – | competition with immobilised ligand | – | 1 µM | remaining binding | 97% |
| FC(F)c1nc2ccccc2n1-c1nc(N2CCOCC2)nc(N2CCOCC2)n1 | enzyme activity | inhibitor | – | – | 10 µM | remaining activity | 90% |
| COc1cc2c(Nc3ccc(Br)cc3F)ncnc2cc1OCC1CCN(C)CC1 | cell-free assay | – | – | – | 0.5 µM | remaining signal | 94.4% |
| Cc1cnc(NC2CCOCC2)nc1-n1cnc(C(=O)NC(CN)c2cc(F)cc(Cl)c2)c1 (stereo not drawn) | enzyme activity | inhibitor | radiometric | – | 1 µM | remaining activity | 35% |
| C[C@@]1(Cc2ccc(C#N)cc2)C(=O)N(c2cc(Cl)cc(Cl)c2)c2ncc(C(=O)NC3(c4nc(C5CCC5)no4)CC3)n21 | cell-free assay | – | competition with immobilised ligand | – | 1 µM | remaining binding | 90% |
| CN(C)C1CCN(CC#Cc2nn(C3CCCC3)c3nc(NCc4ccccc4)ncc23)C1 (stereo not drawn) | enzyme activity | inhibitor | FRET | – | 0.1 µM | inhibition | 2% |
| COc1cc(Nc2cnc(C#N)c(O[C@H](C)CN(C)C)n2)ncc1-c1cnn(C)c1 | enzyme activity | inhibitor | radiometric | – | 1 µM | remaining activity | 17% |
| COc1ccc2cc(OCC3(C(=O)O)CN(C(=O)c4ccc(F)cc4)C3)ccc2c1 | cell-free assay | – | competition with immobilised ligand | – | 1 µM | remaining binding | 87% |
| O=C1NC(=O)c2cc(Nc3ccc(F)cc3)c(Nc3ccc(F)cc3)cc21 | cell-free assay | – | – | – | 0.5 µM | remaining signal | 104% |
| Cc1nccc(COC(=O)N2C[C@@H]3[C@@H](CNC(=O)c4ccc5[nH]nnc5c4)[C@@H]3C2)n1 | cell-free assay | – | competition with immobilised ligand | – | 1 µM | remaining binding | 100% |
| Clc1ccc(Nc2nnc(Cc3ccncc3)c3ccccc23)cc1 | cell-free assay | – | – | – | 0.5 µM | remaining signal | 96.5% |
| CS(=O)(=O)NCC[C@H](NC(=O)c1cncc2c1cnn2-c1ccc(F)cc1)c1ccnc(S(C)(=O)=O)c1 | cell-free assay | – | competition with immobilised ligand | – | 1 µM | remaining binding | 97% |
| O=C(Nc1cnn(-c2csc(C(=O)NC3COC3)c2)c1)Nc1ccccc1Cl | enzyme activity | inhibitor | – | – | 5 µM | remaining activity | 98.7% |
| C[C@@H](c1cccc(C#N)c1)n1cc(Cl)cc(C(N)=O)c1=N | cell-free assay | – | competition with immobilised ligand | – | 1 µM | remaining binding | 100% |
| COc1cc(/C=C/C(=O)CC(=O)/C=C/c2ccc(O)c(OC)c2)ccc1O | enzyme activity | inhibitor | – | – | 1 µM | activity vs control | 57% |
